Source: ChEMBL document CHEMBL4680371, “Design and Structure-Activity Relationship of a Potent Furin Inhibitor Derived from Influenza Hemagglutinin” (ACS Med Chem Lett, 2021)
Where a SMILES comes first, the peptide text is derived from it. [ ]: non-standard residue; d: D form. Abu = CC[C@H](N)C(=O)O; Aib = CC(C)(N)C(=O)O

Target: Furin (Homo sapiens, UniProt P09958)
Assay: Inhibition of recombinant soluble human furin using pyroGlu-Arg-Thr-Lys-Arg-methyl-coumaryl-7-amide as substrate measured after 1 hr
Summary of the method: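 Soluble human recombinant furin was tested in a competitive kinetic assay. Ki is reported as the mean ± SD of at least two independent experiments.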

Sequence of Furin (P09958 whole entry): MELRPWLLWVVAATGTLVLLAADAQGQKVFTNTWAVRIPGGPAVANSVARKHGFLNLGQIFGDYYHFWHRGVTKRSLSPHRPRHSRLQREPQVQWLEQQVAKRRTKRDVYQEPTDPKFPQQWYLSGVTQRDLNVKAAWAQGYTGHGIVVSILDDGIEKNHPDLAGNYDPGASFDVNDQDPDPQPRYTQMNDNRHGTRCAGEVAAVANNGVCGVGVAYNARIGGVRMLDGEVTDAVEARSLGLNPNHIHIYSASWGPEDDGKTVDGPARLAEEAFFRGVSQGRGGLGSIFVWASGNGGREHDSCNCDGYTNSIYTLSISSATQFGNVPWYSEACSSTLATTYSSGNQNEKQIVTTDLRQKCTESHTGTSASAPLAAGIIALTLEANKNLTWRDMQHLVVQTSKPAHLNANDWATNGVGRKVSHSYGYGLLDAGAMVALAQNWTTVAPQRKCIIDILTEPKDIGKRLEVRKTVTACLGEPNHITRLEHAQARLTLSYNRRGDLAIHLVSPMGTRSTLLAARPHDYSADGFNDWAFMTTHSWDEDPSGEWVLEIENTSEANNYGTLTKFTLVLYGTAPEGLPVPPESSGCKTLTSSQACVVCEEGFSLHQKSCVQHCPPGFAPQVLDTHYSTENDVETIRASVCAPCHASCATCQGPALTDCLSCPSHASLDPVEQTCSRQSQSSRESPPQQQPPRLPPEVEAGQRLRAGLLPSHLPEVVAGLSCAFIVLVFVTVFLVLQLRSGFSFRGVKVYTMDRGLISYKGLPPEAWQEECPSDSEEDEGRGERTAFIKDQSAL

Compound | Ki
CCCC[C@H](NC(=O)[C@H](CCCNC(=N)N)NC(=O)[C@H](C)NC(=O)[C@H](CCCNC(=N)N)NC(C)=O)C(=O)N[C@@H](CCCNC(=N)N)C(=O)N[C@@H](CCCCN)C(=O)N[C@@H](CCCCN)C(=O)N[C@@H](CCCNC(=N)N)C(=O)N[C@H](C(N)=O)[C@@H](C)O | 19 nM
CC[C@H](NC(=O)[C@H](CCCNC(=N)N)NC(=O)[C@H](C)NC(=O)CNC(C)=O)C(=O)N[C@@H](CCCNC(=N)N)C(=O)N[C@@H](CCCCN)C(=O)N[C@@H](CCCCN)C(=O)N[C@@H](CCCNC(=N)N)C(=O)N[C@H](C(N)=O)[C@@H](C)O (Ac-GAR[Abu]RKKRT-NH2) | 10 nM
CC[C@H](C)[C@H](NC(=O)[C@H](CCCNC(=N)N)NC(=O)[C@H](C)NC(=O)CNC(C)=O)C(=O)N[C@@H](CCCNC(=N)N)C(=O)N[C@@H](CCCCN)C(=O)N[C@@H](CCCCN)C(=O)N[C@@H](CCCNC(=N)N)C(=O)N[C@H](C(N)=O)[C@@H](C)O (Ac-GARIRKKRT-NH2) | 9 nM
CC(=O)N[C@@H](Cc1c[nH]cn1)C(=O)N[C@@H](C)C(=O)N[C@@H](CCCNC(=N)N)C(=O)N[C@@H](CCCNC(=N)N)C(=O)N[C@@H](CCCNC(=N)N)C(=O)N[C@@H](CCCCN)C(=O)N[C@@H](CCCCN)C(=O)N[C@@H](CCCNC(=N)N)C(=O)N[C@H](C(N)=O)[C@@H](C)O | 12 nM
CC[C@H](NC(=O)[C@H](CCCNC(=N)N)NC(=O)[C@H](C)NC(=O)[C@H](CCCNC(=N)N)NC(C)=O)C(=O)N[C@@H](CCCNC(=N)N)C(=O)N[C@@H](CCCCN)C(=O)N[C@@H](CCCCN)C(=O)N[C@@H](CCCNC(=N)N)C(=O)N[C@H](C(N)=O)[C@@H](C)O | 11 nM
CC(=O)N[C@@H](CCCNC(=N)N)C(=O)N[C@@H](C)C(=O)N[C@@H](CCC(N)=O)C(=O)N[C@@H](CCCNC(=N)N)C(=O)N[C@@H](CCCNC(=N)N)C(=O)N[C@@H](CCCCN)C(=O)N[C@@H](CCCCN)C(=O)N[C@@H](CCCNC(=N)N)C(=O)N[C@H](C(N)=O)[C@@H](C)O | 20 nM
CC[C@H](NC(=O)[C@H](CCCNC(=N)N)NC(=O)[C@H](C)NC(=O)[C@@H](CO)NC(C)=O)C(=O)N[C@@H](CCCNC(=N)N)C(=O)N[C@@H](CCCCN)C(=O)N[C@@H](CCCCN)C(=O)N[C@@H](CCCNC(=N)N)C(=O)N[C@H](C(N)=O)[C@@H](C)O | 15 nM
CC[C@H](NC(=O)[C@H](CCCNC(=N)N)NC(=O)[C@H](C)NC(=O)[C@@H]1CCCN1C(C)=O)C(=O)N[C@@H](CCCNC(=N)N)C(=O)N[C@@H](CCCCN)C(=O)N[C@@H](CCCCN)C(=O)N[C@@H](CCCNC(=N)N)C(=O)N[C@H](C(N)=O)[C@@H](C)O | 10 nM
CC(=O)N[C@@H](CCCNC(=N)N)C(=O)N[C@@H](C)C(=O)N1CCC[C@H]1C(=O)N[C@@H](CCCNC(=N)N)C(=O)N[C@@H](CCCNC(=N)N)C(=O)N[C@@H](CCCCN)C(=O)N[C@@H](CCCCN)C(=O)N[C@@H](CCCNC(=N)N)C(=O)N[C@H](C(N)=O)[C@@H](C)O | 21 nM
CC(=O)N[C@@H](CCCNC(=N)N)C(=O)N[C@@H](C)C(=O)N[C@@H](CCCNC(=N)N)C(=O)N[C@H](C(=O)N[C@@H](CCCNC(=N)N)C(=O)N[C@@H](CCCCN)C(=O)N[C@@H](CCCCN)C(=O)N[C@@H](CCCNC(=N)N)C(=O)N[C@H](C(N)=O)[C@@H](C)O)[C@@H](C)O | 8 nM
CC[C@H](C)[C@H](NC(=O)[C@H](C)NC(=O)[C@H](CCCNC(=N)N)NC(C)=O)C(=O)N[C@@H](CCCNC(=N)N)C(=O)N[C@@H](CCCNC(=N)N)C(=O)N[C@@H](CCCCN)C(=O)N[C@@H](CCCCN)C(=O)N[C@@H](CCCNC(=N)N)C(=O)N[C@H](C(N)=O)[C@@H](C)O | 26 nM
CC(=O)N[C@@H](CCCNC(=N)N)C(=O)N[C@@H](C)C(=O)N[C@@H](CCCNC(=N)N)C(=O)N1CCC[C@H]1C(=O)N[C@@H](CCCNC(=N)N)C(=O)N[C@@H](CCCCN)C(=O)N[C@@H](CCCCN)C(=O)N[C@@H](CCCNC(=N)N)C(=O)N[C@H](C(N)=O)[C@@H](C)O | 8 nM
CC(=O)N[C@@H](CCCNC(=N)N)C(=O)N[C@@H](CC(C)C)C(=O)N[C@@H](CCCNC(=N)N)C(=O)N[C@@H](CCCNC(=N)N)C(=O)N[C@@H](CCCNC(=N)N)C(=O)N[C@@H](CCCCN)C(=O)N[C@@H](CCCCN)C(=O)N[C@@H](CCCNC(=N)N)C(=O)N[C@H](C(N)=O)[C@@H](C)O | 23 nM
CSCC[C@H](NC(C)=O)C(=O)N[C@@H](C)C(=O)N[C@@H](CCCNC(=N)N)C(=O)N[C@@H](CCCNC(=N)N)C(=O)N[C@@H](CCCNC(=N)N)C(=O)N[C@@H](CCCCN)C(=O)N[C@@H](CCCCN)C(=O)N[C@@H](CCCNC(=N)N)C(=O)N[C@H](C(N)=O)[C@@H](C)O | 12 nM
CC(=O)N[C@@H](CCCNC(=N)N)C(=O)N[C@@H](C)C(=O)N[C@@H](CCCNC(=N)N)C(=O)N[C@@H](CCC(N)=O)C(=O)N[C@@H](CCCNC(=N)N)C(=O)N[C@@H](CCCCN)C(=O)N[C@@H](CCCCN)C(=O)N[C@@H](CCCNC(=N)N)C(=O)N[C@H](C(N)=O)[C@@H](C)O | 19 nM
CC(=O)N[C@@H](CCCNC(=N)N)C(=O)N[C@@H](C)C(=O)N[C@@H](CCCCN)C(=O)N[C@@H](CCCNC(=N)N)C(=O)N[C@@H](CCCNC(=N)N)C(=O)N[C@@H](CCCCN)C(=O)N[C@@H](CCCCN)C(=O)N[C@@H](CCCNC(=N)N)C(=O)N[C@H](C(N)=O)[C@@H](C)O | 15 nM

Compound | Ki
CC(=O)N[C@@H](CCCNC(=N)N)C(=O)N[C@@H](C)C(=O)N[C@@H](CCCNC(=N)N)C(=O)N[C@@H](Cc1ccc(O)cc1)C(=O)N[C@@H](CCCNC(=N)N)C(=O)N[C@@H](CCCCN)C(=O)N[C@@H](CCCCN)C(=O)N[C@@H](CCCNC(=N)N)C(=O)N[C@H](C(N)=O)[C@@H](C)O | 35 nM
CC(=O)N[C@@H](CO)C(=O)N[C@@H](C)C(=O)N[C@@H](CCCNC(=N)N)C(=O)N[C@@H](CCCNC(=N)N)C(=O)N[C@@H](CCCNC(=N)N)C(=O)N[C@@H](CCCCN)C(=O)N[C@@H](CCCCN)C(=O)N[C@@H](CCCNC(=N)N)C(=O)N[C@H](C(N)=O)[C@@H](C)O | 11 nM
CC(=O)N[C@@H](CCCNC(=N)N)C(=O)N[C@@H](CC(N)=O)C(=O)N[C@@H](CCCNC(=N)N)C(=O)N[C@@H](CCCNC(=N)N)C(=O)N[C@@H](CCCNC(=N)N)C(=O)N[C@@H](CCCCN)C(=O)N[C@@H](CCCCN)C(=O)N[C@@H](CCCNC(=N)N)C(=O)N[C@H](C(N)=O)[C@@H](C)O | 20 nM
CC(=O)N[C@@H](C)C(=O)N[C@@H](C)C(=O)N[C@@H](CCCNC(=N)N)C(=O)N[C@@H](CCCNC(=N)N)C(=O)N[C@@H](CCCNC(=N)N)C(=O)N[C@@H](CCCCN)C(=O)N[C@@H](CCCCN)C(=O)N[C@@H](CCCNC(=N)N)C(=O)N[C@H](C(N)=O)[C@@H](C)O | 11 nM
CC(=O)N[C@@H](CCCNC(=N)N)C(=O)N[C@@H](CCCNC(=N)N)C(=O)N[C@@H](CCCNC(=N)N)C(=O)N[C@@H](CCCNC(=N)N)C(=O)N[C@@H](CCCNC(=N)N)C(=O)N[C@@H](CCCCN)C(=O)N[C@@H](CCCCN)C(=O)N[C@@H](CCCNC(=N)N)C(=O)N[C@H](C(N)=O)[C@@H](C)O | 23 nM
CC(=O)N[C@@H](CCCNC(=N)N)C(=O)N[C@H](C(=O)N[C@@H](CCCNC(=N)N)C(=O)N[C@@H](CCCNC(=N)N)C(=O)N[C@@H](CCCNC(=N)N)C(=O)N[C@@H](CCCCN)C(=O)N[C@@H](CCCCN)C(=O)N[C@@H](CCCNC(=N)N)C(=O)N[C@H](C(N)=O)[C@@H](C)O)C(C)C | 16 nM
CC(=O)N[C@@H](CCC(N)=O)C(=O)N[C@@H](C)C(=O)N[C@@H](CCCNC(=N)N)C(=O)N[C@@H](CCCNC(=N)N)C(=O)N[C@@H](CCCNC(=N)N)C(=O)N[C@@H](CCCCN)C(=O)N[C@@H](CCCCN)C(=O)N[C@@H](CCCNC(=N)N)C(=O)N[C@H](C(N)=O)[C@@H](C)O | 10 nM
CC(=O)N[C@@H](CCCNC(=N)N)C(=O)N[C@@H](C)C(=O)N[C@@H](Cc1c[nH]cn1)C(=O)N[C@@H](CCCNC(=N)N)C(=O)N[C@@H](CCCNC(=N)N)C(=O)N[C@@H](CCCCN)C(=O)N[C@@H](CCCCN)C(=O)N[C@@H](CCCNC(=N)N)C(=O)N[C@H](C(N)=O)[C@@H](C)O | 25 nM
CC(=O)NCC(=O)N[C@@H](C)C(=O)N[C@@H](CCCNC(=N)N)C(=O)N[C@@H](CCCNC(=N)N)C(=O)N[C@@H](CCCNC(=N)N)C(=O)N[C@@H](CCCCN)C(=O)N[C@@H](CCCCN)C(=O)N[C@@H](CCCNC(=N)N)C(=O)N[C@H](C(N)=O)[C@@H](C)O | 11 nM
CC(=O)N[C@@H](CCCNC(=N)N)C(=O)N[C@@H](C)C(=O)N[C@@H](CCCNC(=N)N)C(=O)N[C@@H](CCC(=O)O)C(=O)N[C@@H](CCCNC(=N)N)C(=O)N[C@@H](CCCCN)C(=O)N[C@@H](CCCCN)C(=O)N[C@@H](CCCNC(=N)N)C(=O)N[C@H](C(N)=O)[C@@H](C)O | 55 nM
CC(=O)N[C@@H](CCCNC(=N)N)C(=O)N[C@@H](Cc1ccc(O)cc1)C(=O)N[C@@H](CCCNC(=N)N)C(=O)N[C@@H](CCCNC(=N)N)C(=O)N[C@@H](CCCNC(=N)N)C(=O)N[C@@H](CCCCN)C(=O)N[C@@H](CCCCN)C(=O)N[C@@H](CCCNC(=N)N)C(=O)N[C@H](C(N)=O)[C@@H](C)O | 24 nM
CC(=O)N1CCC[C@@H]1C(=O)N[C@@H](C)C(=O)N[C@@H](CCCNC(=N)N)C(=O)N[C@@H](CCCNC(=N)N)C(=O)N[C@@H](CCCNC(=N)N)C(=O)N[C@@H](CCCCN)C(=O)N[C@@H](CCCCN)C(=O)N[C@@H](CCCNC(=N)N)C(=O)N[C@H](C(N)=O)[C@@H](C)O | 13 nM
CC[C@H](C)[C@H](NC(=O)[C@H](CCCNC(=N)N)NC(=O)[C@H](C)NC(=O)C(C)(C)NC(C)=O)C(=O)N[C@@H](CCCNC(=N)N)C(=O)N[C@@H](CCCCN)C(=O)N[C@@H](CCCCN)C(=O)N[C@@H](CCCNC(=N)N)C(=O)N[C@H](C(N)=O)[C@@H](C)O (Ac-[Aib]ARIRKKRT-NH2) | 13 nM
CC(=O)N[C@@H](CCCNC(=N)N)C(=O)N[C@@H](C)C(=O)N[C@@H](CCCNC(=N)N)C(=O)NC(C)(C)C(=O)N[C@@H](CCCNC(=N)N)C(=O)N[C@@H](CCCCN)C(=O)N[C@@H](CCCCN)C(=O)N[C@@H](CCCNC(=N)N)C(=O)N[C@H](C(N)=O)[C@@H](C)O | 34 nM
CC(=O)N[C@@H](CCCNC(=N)N)C(=O)N[C@@H](C)C(=O)N[C@@H](CC(=O)O)C(=O)N[C@@H](CCCNC(=N)N)C(=O)N[C@@H](CCCNC(=N)N)C(=O)N[C@@H](CCCCN)C(=O)N[C@@H](CCCCN)C(=O)N[C@@H](CCCNC(=N)N)C(=O)N[C@H](C(N)=O)[C@@H](C)O | 270 nM
